Bioassay records as filed in PubChem.
Most compounds without a hit are left out; they make up all but 3.5% or so of the library.
RGS4 pot: potentiators or activators of RGS4; HEK293 M3R/inducible RGS4, carbachol calcium flux Fluo4; hits give low values; B-score at 10 µM; actives 0.92% (n = 310,000); AID 463111;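 active means B-score of the integrated calcium signal more than 4 SD below the library mean, with starting fluorescence not abnormally high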;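 further: negative B-score means reduced calcium response which marks RGS4 activation or potentiation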
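test system = M3R-expressing HEK293 line, RGS4 induced by doxycycline | probe or stimulus = carbachol at ECmax as muscarinic agonist stimulus | timing = dye loading 30 min 37 °C, buffer rest 30 min RT | signal = calcium dye Fluo4 fluorescence | evaluation = B score from integrated fluorescence ratio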
MrgX1 agonist: activates human MrgX1 receptor signaling; Q96LB2; MrgX1-HEK293 cells, Fluo-4 calcium fluorescence, agonist mode; hits give high values; B-score at 10 µM; actives 0.44% (n = 310,000);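 active means calcium response B-score plate-corrected fluorescence ratio at least 3 library SD, with starting fluorescence B-score inside 5 SD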
Target sequence (Q96LB2 whole entry, looked up): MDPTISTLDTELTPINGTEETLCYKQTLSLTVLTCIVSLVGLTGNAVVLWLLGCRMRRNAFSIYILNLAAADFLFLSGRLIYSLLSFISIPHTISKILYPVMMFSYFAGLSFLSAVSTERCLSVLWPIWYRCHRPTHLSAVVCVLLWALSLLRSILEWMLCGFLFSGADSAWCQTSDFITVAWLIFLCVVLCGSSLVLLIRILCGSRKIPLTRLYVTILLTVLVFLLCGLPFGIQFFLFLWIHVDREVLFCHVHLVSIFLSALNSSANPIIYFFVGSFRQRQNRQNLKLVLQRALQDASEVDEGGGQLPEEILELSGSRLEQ
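System – MrgX1-expressing HEK293 cells · Incubation – cells plated overnight, dye loaded 0.5 h 37 °C, 0.5 h room temperature · Technique – kinetic Fluo-4 NW fluorescence of intracellular calcium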
RGS4 block: inhibitors of human RGS4. P49798. HEK293 M3R/RGS4 inducible, Fluo-4 calcium flux; hits give high values; triggered by carbachol at its EC20. B-score at 10 µM. actives 0.45% (n = 310,000). AID 463165;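 active means B-score, a plate-corrected calcium signal, over three deviations above library mean, with baseline fluorescence within five deviations of library mean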;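 further: RGS4 expression induced by doxycycline in cells with stable M3 receptor; B-score is computed from the integrated fluorescence ratio over baseline after carbachol; higher B-score means a larger calcium signal and so more RGS4 inhibition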
Target sequence (P49798 whole entry, looked up): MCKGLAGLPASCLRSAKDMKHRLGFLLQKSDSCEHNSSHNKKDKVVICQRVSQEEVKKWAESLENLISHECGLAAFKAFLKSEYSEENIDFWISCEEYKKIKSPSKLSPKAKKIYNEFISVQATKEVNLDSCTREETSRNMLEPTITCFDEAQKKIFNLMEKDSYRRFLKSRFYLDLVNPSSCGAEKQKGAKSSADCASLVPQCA
MrgX1 antag: blocks BAM8-22 activation of human MrgX1 receptor | Q96LB2 | MRGX1-HEK293 calcium flux, Fluo-4, BAM8-22 antagonism; hits give low values | B-score at 10 µM | actives 1.3% (n = 310,000) | AID 588676;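 active means calcium-response B-score plate-corrected more than 3 library SD below zero, starting fluorescence within 5 deviations, no agonist response on first addition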;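 further: peak minus trough fluorescence over baseline after final BAM8-22 challenge near maximal dose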
MrgX1 PAM: allosterically activates human MrgX1 receptor signaling. MrgX1-HEK293, Fluo-4 calcium flux, FDSS; hits give high values. Q96LB2. B-score at 10 µM. actives 0.63% (n = 310,000);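 active means plate-corrected calcium response at least 3 library SD above typical, normal starting fluorescence, not activating the receptor alone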;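 further: compound read alongside a low EC10 to EC30 dose of BAM8-22 agonist; peak minus trough fluorescence over baseline measured at the second addition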
Active calls of the source: *; i = inactive; · = not tested or not shown.

SMILES | RGS4 pot | MrgX1 agonist | RGS4 block | MrgX1 antag | MrgX1 PAM
Nc1nonc1NC(=O)NN=C1CCCCC1 | i | i | i | -5.9* | i
O=C(Nc1cccnc1)c1ccc2nc(-c3ccccc3)c(-c3ccccc3)nc2c1 | -9.8* | i | i | i | i
COc1cc(/C=C(\C#N)C(=O)NC2CCCCC2)ccc1OCc1ccc(C(=O)O)cc1 | i | i | i | i | 7.6*
CCNc1ccc(Br)cc(C(=O)/C=C/c2ccc(Cl)cc2Cl)c1=O | i | i | i | -6.1* | i
CCNc1nc(Oc2c(Cl)cccc2Cl)cc(C(F)(F)F)n1 | i | i | i | i | i
CN(C(=O)/C=C/c1ccc2c(c1)OCO2)c1ccccc1 | i | i | i | i | 9.1*
S=C(NCCC(c1ccccc1)c1ccccc1)Nc1ccc(Cl)cc1 | -7.9* | i | i | i | i
O=S(=O)(Nc1cccc2ccccc12)c1cccs1 | i | i | i | i | i
O=[N+]([O-])c1ccc(/C=N/Nc2nc(N3CCCCC3)nc(N3CCCCC3)n2)cc1 | i | i | i | i | i
CCOC(=O)C1=C(O)C(=O)N(C2CCCCC2)C1 | i | i | i | i | i
Cc1onc(-c2ccccc2)c1C(=O)NC(=S)NNC(=O)c1ccco1 | i | 60* | i | i | i
CCOc1ccccc1O[C@H](c1ccccc1)[C@H]1CNCCO1 | i | i | i | i | i
Cc1nnc(NC(=O)c2ccc(C)c(S(=O)(=O)N3CCOCC3)c2)s1 | i | i | i | i | i
O=[N+]([O-])c1ccccc1S(=O)(=O)c1ccccc1[N+](=O)[O-] | i | i | i | i | i
Cc1ccc2c(CN(C)Cc3cccc(Cl)c3)cc(=O)oc2c1C | i | i | i | i | i
C=CCn1c(-c2c(C)nc3cc(C)ccn23)n[nH]c1=S | i | i | i | -5.9* | i
CN1C(=O)C(O)(CC(=O)/C=C\c2ccc3c(c2)OCO3)c2ccccc21 (stereo not drawn) | i | i | i | -5.4* | i
COc1ccc(S(=O)(=O)Nc2nc3c(s2)CCCC3)cc1 | i | i | i | i | i
COc1ccc(-c2csc(NC(=O)c3ccc(C(C)(C)C)cc3)c2C(=O)O)cc1 | i | i | i | i | 14*
O=C(N/N=C/c1ccc(N2CCOCC2)cc1)c1ccccc1OCCOc1ccccc1 | -7.1* | i | i | i | i
COc1ccccc1NS(=O)(=O)c1cccc(C(=O)N/N=C/c2ccc(C)o2)c1 | i | i | i | i | 18*
COc1ccc(CN2C3CCCC2CC(NC(=O)Nc2ccccc2)C3)cc1 (stereo not drawn) | i | i | i | i | i
O=C1CCC2S/C(=C/Nc3ccc(C(F)(F)F)cc3)C(=O)N12 (stereo not drawn) | i | i | i | -4.8* | i
Cc1ccccc1N=C1SC(CC(=O)Nc2ccc3ccccc3c2)C(=O)N1Cc1ccccn1 (stereo not drawn) | i | i | i | -9.7* | i
CN1CCC(N(C)CC(=O)Nc2ccc3c(c2)OC(F)(F)O3)CC1 | -7.4* | i | i | i | i
SMILES | RGS4 pot | MrgX1 agonist | RGS4 block | MrgX1 antag | MrgX1 PAM
O=S(=O)(N/N=C1/CC(c2ccccc2)Oc2ccccc21)c1ccc(Br)cc1 (stereo not drawn) | i | i | i | -6.7* | i
CC(=O)NCCC(=O)Nc1sc2c(c1-c1nc3ccccc3[nH]1)CCCC2 | i | i | i | i | i
COC(=O)C1CCCCN1C(=O)c1ccc2oc(Cc3ccccc3)nc2c1 (stereo not drawn) | i | i | i | -5.3* | i
COc1ccccc1N1C(=NC(=O)COc2ccccc2)SC2CS(=O)(=O)CC21 (stereo not drawn) | i | i | i | i | i
O=C(N/N=C/C=C/c1ccccc1)C(O)c1ccccc1 (stereo not drawn) | i | i | i | -5.9* | i
C=CCOc1cccc(C(=O)/C=C2/C(=O)Nc3ccccc32)c1 | i | i | 5.8* | i | i
COc1cc(N2CCCC2)c(OC)cc1/C=C(/C#N)c1cccc(F)c1 | i | i | i | -11* | i
CC(C)OCCCNC(=O)c1cc2c(=O)n(C)c3ccccc3c2n1C | i | i | i | i | i
Cc1cn([C@H]2C=C[C@@H](CO)O2)c(=O)[nH]c1=O | i | i | i | i | 9.4*
COc1ccccc1C(=O)Nc1nnc(-c2ccccc2)s1 | i | i | i | i | i
CCCNS(=O)(=O)c1cc(CN2C(=O)c3cccnc3C2=O)ccc1OC | i | i | i | i | i
Cc1ccc(Cl)cc1NC(=O)C(=O)N1CCCCC1 | i | i | i | i | i
CCc1ccccc1NC(=O)c1ccc([N+](=O)[O-])s1 | i | i | i | i | i
Cc1ccc(C2=CC(c3ccccc3)n3ncnc3N2)cc1 (stereo not drawn) | i | i | i | i | i
CCN(C(=O)COC(=O)C1CCN(S(=O)(=O)c2c(Cl)cccc2Cl)CC1)C1CCCCC1 | i | i | i | i | i
COc1ccc2nc(C)cc(N/N=C/c3cccc(OC)c3O)c2c1 | -11* | i | i | i | i
CCN1CCCC1CN(Cc1cc2ccc(C)cc2[nH]c1=O)C(=S)Nc1ccc(F)cc1 (stereo not drawn) | i | i | i | i | i
COc1cc(NC(=O)c2cc3cccc(OC)c3o2)cc(C(=O)Nc2cccc(C(F)(F)F)c2)c1 | -8.2* | i | i | -5.2* | i
CCCCCc1c2c(cc(O)c1C(=O)O)OC(=O)c1c(cc(OC)cc1C(=O)CCCC)O2 | -7* | i | i | -7.9* | i
CC(C)c1onc(C(=O)NCc2ccccc2)c1[N+](=O)[O-] | i | i | i | i | i
Cc1sc2ncn(/N=C/c3ccco3)c(=O)c2c1C | i | i | i | i | i
Cc1cc(NC(=O)C(C)SCC(=O)Nc2cc(C(F)(F)F)ccc2N2CCCCC2)no1 (stereo not drawn) | i | i | i | i | i
CCC1=C(OC(=O)N(CC)CC)N2C(=O)OC(=NCC3CC3)[C@]2(Cc2ccccc2)[C@H]2C1=CC[C@H]1C(=O)NC(=O)[C@H]12 | i | i | i | -8.1* | i
